EBV LMP1 NFkB: reduces LMP1-driven NF-kappaB luciferase signal; 0.69% of 350,000 active; inhibition, % at 12.5 µM; LMP1-induced NF-kappaB luciferase reporter cells, luminescence; in the data active means inhibition above about 41%;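 further: 0% = neutral control wells and 100% = reference inhibitor control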
FN deposition inh: fibronectin deposition inhibition; AH1F fibroblasts, Alexa488-fibronectin deposition fluorescence, overnight; inhibition, % at 12.6 µM; 0.086% of 350,000 active;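 active means mean inhibition across replicates of 30% or more, regardless of how many single replicates reach that level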;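 further: positive control wells lacked labelled fibronectin entirely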
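Test system: AH1F fibroblast monolayer depositing Alexa488-labelled fibronectin into matrix. Input: 10000 cells per well. Technique: fluorescence, ex 485 nm, em 525 nm. Buffer or medium: DMEM plus 2% serum, read in PBS. Timing: 1 h cell adhesion before compound, then overnight fibronectin incubation. Compound: single dose, pinned. Read-out basis: inhibition from reduced deposited-fibronectin fluorescence.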
aSyn UTR inh: 5' untranslated region of α-synuclein, MLPCN primary screen | alpha-synuclein 5'UTR reporter, inhibitor activity | inhibition, % (tested at 7.5 µM) | 0.82% of 300,000 active | AID 1813; in the data active means inhibition above about 60%;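 further: H4 neuroglioblastoma cells stably carrying SNCA 5'UTR luciferase fusion; 0% = DMSO wells and 100% = positive control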
EWS-Fli inh: blocks EWS/Fli oncoprotein-driven transcription. inhibition, % at 12.6 µM. AID 651661. 0.67% of 350,000 active. A673 NR0B1-luciferase reporter, viability-normalised;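 active means mean inhibition of at least 50% after viability correction, with every replicate also passing that limit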;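 further: firefly luciferase signal divided by Alamar Blue viability fluorescence both relative to DMSO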
Shn3 inh set2: reduces Shn3 3'UTR luciferase signal in osteoblasts. Clone20 osteoblast Shn3 3'UTR firefly luciferase, 24 h. 0.52% of 360,000 active. inhibition, % at 12.5 µM;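 active means mean inhibition of at least 75% with every replicate also reaching 75%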;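 further: 0% = median of neutral control wells and 100% = pilot-screen positive control compound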
PAX8 inh HTS: lowers PAX8-driven luciferase in RMG-I cells; RMG-I TPO-luciferase reporter, SteadyGlo, 24 h; 1.2% of 360,000 active; AID 652154; inhibition, % at 12.6 µM;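 active means mean replicate inhibition at least 60% with every replicate also reaching 60%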;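 further: luciferase light reporting Pax8 driven TPO promoter activity; plate controls were median of neutral control wells for no effect and mitoxantrone controls for full effect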
Numbers without * were called inactive; ? = inconclusive; . = not tested or not shown; + = active, no number. Hits are enriched below; roughly 2.1% of the tested compounds scored in any of these assays.

SMILES | EBV LMP1 NFkB | FN deposition inh | aSyn UTR inh | EWS-Fli inh | Shn3 inh set2 | PAX8 inh HTS
CO[C@@H]1CN(C)C(=O)c2cc(NC(C)=O)ccc2OC[C@@H](C)N(C(=O)C2CCC2)C[C@@H]1C | . | -21 | . | -20 | . | -13
O=C1[C@H](Cc2ccccc2)NCCCC[C@@H](c2ccc(Cl)cc2)N1Cc1ccccc1 | -2 | -5 | . | 6 | 21 | 15
COCC#Cc1cnc2c(c1)C(=O)N([C@@H](C)CO)C[C@H](C)[C@H](CN(C)C(=O)Nc1cc(F)ccc1F)O2 | . | -10 | . | -3 | . | -28
Cc1c(C(=O)OCc2ccccc2)[nH]c2c1C(=O)CC(c1ccco1)C2 (stereo unspecified) | 15 | . | 34 | . | 86* | .
O=C(CN1C(=O)c2ccccc2S1(=O)=O)c1ccc2c(c1)OCCO2 | 81* | 6 | 111* | 86* | . | 105*
COc1ccc(CN(C)C[C@@H]2OCCCC[C@H](C)Oc3ccc(NC(=O)Nc4ccc(C(F)(F)F)cc4)cc3C(=O)N([C@@H](C)CO)C[C@H]2C)cc1 | . | . | . | 72* | . | 87*
CCCn1c(SCC(=O)N2c3ccccc3Sc3ccccc32)nc2c1c(=O)n(C)c(=O)n2C | 14 | + | 47 | . | 7 | .
CCOc1cc2c(cc1O)CCC1C2CCC2(C)C(O)CCC12 (stereo unspecified) | 17 | 24 | . | 55* | 23 | 15
CCCCNC(=S)N=Nc1c(O)n(Cc2ccccc2)c2ccccc12 | 17 | 3 | 4 | 5 | 15 | -5
CCCCN1CC(COCc2ccccc2)Oc2cccc(Oc3cc(C)c(C)c(C)c3)c2S1(=O)=O (stereo unspecified) | 8 | 5 | . | 17 | 90* | -9
Cn1cccc1/C=N/n1c(-c2ccc(Cl)cc2)n[nH]c1=S | -6 | . | 3 | . | -16 | .
O=C(Nc1ccc(N2CCOCC2)cc1)Nc1ccc2nc(-c3ccco3)c(-c3ccco3)nc2c1 | -70 | . | 112* | . | 41 | .
O=C(Nc1nc2ccccc2[nH]1)c1ccc([N+](=O)[O-])cc1 | -1 | 9 | -28 | -49 | -43 | -151
COc1ccc(NC(=O)Nc2ccc3c(c2)CC(=O)N([C@H](C)CO)C[C@H](C)[C@H](CN(C)Cc2ccc(Oc4ccccc4)cc2)O3)cc1 | . | . | . | 18 | . | 21
CC(C)NC(=O)N1C[C@@H]2C(c3ccc(Br)cc3)[C@H](C1)N2Cc1ccc(F)cc1 (stereo partly specified) | . | -19 | . | . | . | .
Cc1cc(C)cc(NC(=O)c2ccc([N+](=O)[O-])o2)c1 | -26 | -6 | -31 | 17 | 35 | 75*
Oc1ccc(CN2CCN(Cc3ccccc3)CC2)c2cccnc12 | -4 | 12 | -10 | . | 35 | -2
O=C(Nc1ncc(Cc2ccc(SC(F)F)cc2)s1)c1ccc(OC(F)F)cc1 | 33 | 16 | -129 | 53* | 58 | ?
C[C@H](CO)N1C[C@H](C)[C@H](CN(C)S(=O)(=O)c2ccc(Cl)cc2)OCCCC[C@H](C)Oc2ccc(NS(=O)(=O)c3ccccc3)cc2C1=O | . | -6 | . | 7 | . | 72*
O=C(O)CCN1C(=O)C2C3c4ccccc4C(c4ccccc43)[C@@H]2C1=O (stereo partly specified) | -6 | 0 | 8 | 5 | . | -5
CC1(c2ccccc2)NC(=O)N(CC(=O)Nc2nc(-c3ccccn3)cs2)C1=O (stereo unspecified) | 13 | 8 | 54 | 23 | 45 | .
O=C(NC1CC2CCC(C1)N2Cc1nnnn1Cc1ccco1)NC12CC3CC(CC(C3)C1)C2 (stereo unspecified) | 8 | 5 | 26 | . | -4 | 30
Cc1cccc(N2CCN(C(=O)c3ccc(CS(=O)(=O)c4ccccc4C)o3)CC2C)c1 (stereo unspecified) | 8 | 0 | 97* | . | 18 | 60
CCCC(=O)Nc1ccc2c(c1)C(=O)N(C)C[C@H](OC)[C@@H](C)CN(C(=O)c1ccccc1F)[C@@H](C)CO2 | . | 0 | . | -2 | . | .
Cc1oc(=O)c(NC(=O)c2ccc(Cl)cc2)cc1C(=O)c1ccccc1 | -4 | 5 | -59 | . | 94* | -1
SMILES | EBV LMP1 NFkB | FN deposition inh | aSyn UTR inh | EWS-Fli inh | Shn3 inh set2 | PAX8 inh HTS
CC(=O)c1ccc(NC(=O)c2ccc([N+](=O)[O-])o2)cc1 | -36 | 8 | -355 | 3 | -66 | 25
N#CCC(=O)Nc1ccc(C(=O)OCC(=O)C23CC4CC(CC(C4)C2)C3)cc1 | -5 | -4 | 11 | -9 | -3 | -23
CCN(C[C@@H]1N[C@@H](CO)[C@@H]1c1ccc(C2=CCCC2)cc1)C(=O)c1ccncc1 | . | . | . | -8 | . | -8
CC(=O)NC(c1cc(F)c2cccnc2c1O)C1CC1 (stereo unspecified) | 16 | -2 | . | 24 | 47 | 8
COC(=O)c1cc(NC(=O)c2cc3ccccc3o2)cc(C(=O)OC)c1 | 3 | 2 | 14 | 8 | 6 | -17
COc1ccc(-n2c(-c3ccc(Br)cc3)c[n+]3c2CCc2ccccc2-3)cc1 | 38 | -2 | -91 | 11 | ? | 79*
COc1ccc(OC)c(COC(=O)c2cc([N+](=O)[O-])ccc2N2CCOCC2)c1 | 10 | 15 | . | 65* | 16 | 25
C[C@H](CO)N1C[C@H](C)[C@H](CN(C)C(=O)Cc2ccccc2)Oc2cc(-c3ccccc3)ccc2S1(=O)=O | . | -12 | . | -58 | . | 3
CCC(=O)N[C@@H]1CC[C@H](CC(=O)NCc2ccccc2F)O[C@H]1CO | . | . | . | 6 | . | -3
CCCC#Cc1cnc2c(c1)C(=O)N([C@H](C)CO)C[C@H](C)[C@H](CN(C)C(=O)CCN1CCCCC1)O2 | . | 8 | . | -4 | . | -13
CN(CC(=O)Nc1ccc(F)c(F)c1F)C(=O)c1cc(S(=O)(=O)N(C)C)ccc1N1CCCC1 | -10 | -3 | . | 3 | -6 | 13
O=C(N/N=C/c1c(O)ccc2ccccc12)c1cccnc1 | 51* | 3 | 93* | 24 | 85 | 70*
COc1cccc(N=Nc2ccc3cccnc3c2O)c1 | 39 | 9 | 16 | -46 | 90* | 50
COc1ccc(N2CCN(C(=O)Cn3cncn3)CC2)cc1 | 4 | -5 | -23 | 5 | 11 | 21
CCn1c(C)nc2cc(-c3nc4n(n3)Cc3ccccc3-4)ccc21 | 86* | . | 87* | . | 97* | .

Compound activity as filed in PubChem.
